DENV2 CPE = protects cells from dengue virus 2 cytopathic effect; CPE inhibition, % at 9.99 µM; 1.7% of 350,000 active; DENV2-infected cells, cytopathic effect rescue, plate reader; in the data active = CPE inhibition above about 20%, passing the limit was not always enough; inconclusive = no clear call, values can overlap the other calls; tested in BHK-21 cells;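 also: 0% = median of neutral control wells and 100% = median of positive control wells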
SIRT5 inh = sirtuin-5 (human) deacylase inhibition. Q9NXA8. Purified SirT5, succinyl-peptide AMC, trypsin-coupled fluorescence. inhibition, % at 15 µM. 1.1% of 330,000 active. AID 652115; in the data active = inhibition above about 15%; inconclusive = no clear call, values can overlap the other calls
E-sel inducer = induces E-selectin expression in human endothelial cells; P16581; HUVEC E-selectin immunofluorescence imaging; normalized: neutral wells 0, TNF-alpha wells 100; activation, % at 7.58 µM; 0.37% of 260,000 active;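 active = mean E-selectin-positive cell signal at least 10% of the positive control, reached in at least 60% of replicates, without over 20% cell loss; inconclusive = no rule given, readout overlaps actives, possibly toxicity-flagged; inactive = the rest, including those meeting only one limit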
Target sequence (P16581 whole entry, looked up): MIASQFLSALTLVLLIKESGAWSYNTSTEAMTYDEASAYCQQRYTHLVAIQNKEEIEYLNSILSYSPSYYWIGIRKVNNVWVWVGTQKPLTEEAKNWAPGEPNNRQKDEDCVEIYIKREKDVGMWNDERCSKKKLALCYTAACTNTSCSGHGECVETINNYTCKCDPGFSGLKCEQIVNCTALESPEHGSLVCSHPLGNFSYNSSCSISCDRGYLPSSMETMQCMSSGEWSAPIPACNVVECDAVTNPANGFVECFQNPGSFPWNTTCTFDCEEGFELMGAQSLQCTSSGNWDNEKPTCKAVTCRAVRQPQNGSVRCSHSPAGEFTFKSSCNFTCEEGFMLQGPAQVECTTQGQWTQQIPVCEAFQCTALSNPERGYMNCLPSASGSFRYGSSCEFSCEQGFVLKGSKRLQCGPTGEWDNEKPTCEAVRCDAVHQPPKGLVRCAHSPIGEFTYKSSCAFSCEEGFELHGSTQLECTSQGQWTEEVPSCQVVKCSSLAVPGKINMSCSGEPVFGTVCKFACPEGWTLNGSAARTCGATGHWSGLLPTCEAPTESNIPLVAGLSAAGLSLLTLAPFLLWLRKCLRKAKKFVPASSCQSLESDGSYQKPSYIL
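assay system = HUVEC, human umbilical vein endothelial cells | input = 3,000 HUVEC seeded per well | medium = EGM-2 growth medium on 0.1% gelatin-coated wells | dosing = one compound dose added by pin transfer | signal = immunofluorescence imaging | read-out basis = % PE-positive cells | control set = TNF-alpha, DMSO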
* = called active by the depositor; ? = inconclusive; nt = not tested or not shown; ! = a repeat was not active. Sampled rows, rich in hits. Any-hit rate of the full collection: about 2.9%.

SMILES	DENV2 CPE	SIRT5 inh	E-sel inducer
COc1cccc(NC(=O)Nc2ccc3c(c2)C(=O)N(C)C[C@@H](OC)[C@@H](C)CN(C)[C@H](C)CO3)c1	26*	-3	0
CCNS(=O)(=O)c1ccc(Br)c(C(=O)OC(C)C(=O)NCC2CCCCC2)c1 (configuration not stated)	43*	-2	nt
COc1ccc(S(=O)(=O)N(C)C[C@@H]2OCCCC[C@H](C)Oc3ccc(NS(=O)(=O)c4ccc(F)cc4)cc3C(=O)N([C@H](C)CO)C[C@H]2C)cc1	-4	19*	0
Cc1c(C)c2ccc(OC(C)C(=O)NC3CC(C)(C)NC(C)(C)C3)cc2oc1=O (configuration not stated)	-4	-22	nt
CCN(Cc1nc(-c2ccc(C)cc2)no1)C(=O)c1ccco1	-1	0	nt
CSCCC(NS(=O)(=O)c1cccs1)C(=O)NCc1ccccc1 (configuration not stated)	36*	3	0
COC(=O)C1CN(C(=O)COc2ccc(C)cc2)c2ccccc2O1 (configuration not stated)	-4	35*	0
CNC[C@@H]1Oc2c(NC(=O)Nc3ccc(C(F)(F)F)cc3)cccc2C(=O)N([C@@H](C)CO)C[C@H]1C	0	nt	0
Cc1ccc(S(=O)(=O)N(C)C)cc1NC(=O)CN1C(=O)NC(Cc2ccccc2)C1=O (configuration not stated)	0	-11	2
O=C(Nc1ccccc1)N1CCCCN2[C@H](C1)[C@@H](c1ccc(-c3ccccc3F)cc1)[C@@H]2CO	33*	1	0
C[C@H](CO)N1C[C@H](C)[C@@H](CN(C)C(=O)Nc2ccc(F)cc2)Oc2ccc(N(C)C)cc2C1=O	-7	-6	nt
COc1ccc(C(=O)N2CCCCC2c2cc(C(=O)Nc3ccc(OC)cc3C)no2)cc1 (configuration not stated)	14	nt	0
CCc1ccc([C@@H]2CC=C(C(=O)O)[C@H](c3ccc(C(C)(C)C)cc3)N2S(=O)(=O)c2ccc(C)cc2)cc1	48*	22*	-1
COc1ccccc1NC(=O)N(C)C[C@H]1Oc2ncc(C#CC(C)C)cc2C(=O)N([C@@H](C)CO)C[C@@H]1C	-2	16*	0
COc1cccc(COC(=O)CSCC(=O)Nc2ccc(C)cc2)c1OC	72*	2	nt
CC1CN(C(=O)COC(=O)[C@@H](NC(=O)c2ccccc2Cl)C(C)C)CC(C)O1 (some centres not stated)	11	-1	nt
CCOc1ccc(C(=O)NC2CCCCCCC2)cc1	2	-4	nt
CC(=O)N(C)C[C@H]1[C@H](c2ccc(-c3ccccc3F)cc2)[C@H](CO)N1C(C)=O	-15	9	0
Cc1noc(C)c1COc1ccccc1C(=O)N(C)Cc1ccc(F)cc1	8	0	-4
Nc1ccc(C(=O)N/N=C\C=C\c2ccc([N+](=O)[O-])cc2)cc1	0	2	5
C[C@@H]1CN([C@@H](C)CO)S(=O)(=O)c2ccc(C#Cc3ccccn3)cc2O[C@@H]1CN(C)Cc1cccc(F)c1	-8	20*	0
CC(C)NC(=O)Nc1ccc2c(c1)C(=O)N([C@@H](C)CO)C[C@@H](C)[C@H](CN(C)C(=O)Nc1cccc3ccccc13)OCCCC[C@H](C)O2	2	1	0
CO[C@H]1CN(C)C(=O)c2ccc(NC(=O)C3CC3)cc2OC[C@@H](C)NC[C@H]1C	-6	5	0
O=C(NCc1cccnc1)C1c2ccccc2C(=O)N1C1CCCCCC1 (configuration not stated)	5	2	nt
CN(CC(=O)Nc1ccccc1Br)C(=O)CNC(=O)c1cccs1	-6	-4	0
SMILES	DENV2 CPE	SIRT5 inh	E-sel inducer
Cc1nn(CCS(=O)(=O)c2ccc(Cl)cc2)c(C)c1Br	12	nt	78*
C[C@@H](NC(=O)[C@@H]1[C@@H](CO)[C@@H]2Cn3c(cccc3=O)[C@@H]2N1CC1CCCCC1)c1ccccc1	-14	-4	-1
C[C@H](CO)N1C[C@H](C)[C@H](CN(C)Cc2ccc(C(F)(F)F)cc2)Oc2c(NS(C)(=O)=O)cccc2C1=O	-4	-2	-4
CON(C)C(=O)CC(CN(Cc1ccccc1)C(=O)OC(C)(C)C)c1ccc(Cl)cc1 (configuration not stated)	-3	-4	0
Cc1ccc(NC2c3ncccc3C(=O)N2Cc2cccs2)cc1 (configuration not stated)	-3	0	0
CCOc1cc(/C=N/NC(=O)c2ccc(O)cc2)ccc1Oc1nc(Cl)ncc1F	nt	-3	nt
CC(=O)Nc1nc(CCC(C)C)cc2c1c(=O)oc1ccccc12	nt	-3	nt
N#C[C@@H]1[C@H](c2ccc(C3=CCCCC3)cc2)[C@H](CO)N1C(=O)NC1CCCC1	27*	nt	0
CN(C)CC(=O)N1CC[C@@H]2[C@H]1c1cc(-c3ccccc3F)ccc1N(C)[C@@H]2CO	49*	nt	0
C[C@@H]1CN([C@H](C)CO)C(=O)Cc2cc(NC(=O)Cc3ccccc3)ccc2O[C@H]1CN(C)S(C)(=O)=O	-8	-1	68*
COc1ccccc1S(=O)(=O)Nc1cc(S(=O)(=O)N2CCCCC2)ccc1N1CCOCC1	-4	17*	0
Cc1cccc(-c2ccc([C@@H]3[C@@H](CO)N4C(=O)CN(C(=O)c5ccccc5)C[C@H]34)cc2)c1	2	-3	0
O=C(N/N=C/c1ccc(OC(F)F)cc1)c1cc[n+]([O-])cc1	6	4	8
N/C(=N\OC(=O)c1cc(Br)ccc1Cl)c1cccnc1	1	-4	nt
C[C@@H]1CCCCO[C@@H](CN(C)Cc2ccc(C(=O)Nc3ccccc3N)cc2)[C@@H](C)CN([C@H](C)CO)C(=O)c2cc(NC(=O)c3ccccc3)ccc2O1	7	nt	nt
CC(=O)N1[C@H](CO)[C@@H](c2ccc(-c3cccc(F)c3)cc2)[C@@H]1CNC(=O)C1CC1	?	nt	0
O=S1c2ccccc2Oc2ccccc21	-2	-1	0
C[C@H](CO)N1C[C@H](C)[C@H](CN(C)S(=O)(=O)c2ccc(Cl)cc2)Oc2c(NC(=O)C3CCCCC3)cccc2C1=O	-2	2	36*
COc1ccc(-c2cc(C#N)nc(Cl)n2)cc1	0	-3	6
CCOC(=O)CSc1nc(C)c2cc(C)c(C)cc2n1	9	17*	5
Clc1ccc(Cl)c(OCCN2CCCC2)c1	1	16*	nt
COC(=O)C1=NNC(C(=O)c2ccco2)C1c1ccc(OC)cc1 (configuration not stated)	4	0	0
O=C(Nc1ccccc1)Nc1sccc1-c1nc2ccccc2s1	-10	-3	nt
CC1(C)CC(=O)C2=C(C1)Nc1ccccc1[S@]2=O	-5	16*	nt
CCCN1CCC2(CC1)CN(Cc1ccccc1OC)[C@@H](CO)c1c2c2ccc(OC)cc2n1C	-10	nt	-1
CO[C@@H]1CN(C)C(=O)c2ccc(NS(=O)(=O)c3cccc(F)c3)cc2OC[C@H](C)N(C(=O)Cc2cccnc2)C[C@H]1C	-1	-4	0
